{"data": "Measurements collected from several papers", "target": "Fibroblast growth factor receptor 2 (FGFR2, Homo sapiens, UniProt P21802)", "note": "Lines come from different studies, so protocols differ."}
{"SMILES": "N#Cc1ccc(NC(=O)Nc2ccccc2)cc1", "observed": "cell-free assay", "method": "competition with immobilised ligand", "concentration": "25 µM", "measurement": "remaining binding", "value": "100%"}
{"SMILES": "CC(C)S(=O)(=O)c1ccc2nccc(Nc3ccc4sc(C5CCCC5)nc4c3)c2c1", "observed": "enzyme activity", "mode": "inhibitor", "concentration": "1 µM", "measurement": "activity vs control", "value": "110%"}
{"SMILES": "CO[C@@H]1[C@H](N(C)C(=O)c2ccccc2)C[C@H]2O[C@]1(C)n1c3ccccc3c3c4c(c5c6ccccc6n2c5c31)C(=O)NC4", "observed": "enzyme activity", "mode": "inhibitor", "concentration": "1 µM", "measurement": "inhibition", "value": "42%"}
{"SMILES": "CN1CCN(C(=O)c2ccc(NC(=O)Nc3ccc(N(C)c4ccnc(Nc5ccc(CS(C)(=O)=O)cc5)n4)cc3)cc2)CC1", "observed": "binding", "method": "competition with immobilised ligand", "concentration": "1 µM", "measurement": "remaining binding", "value": "99%"}
{"SMILES": "CCCCC(=O)Nc1ccc(-c2ccc3ncn(CCC)c(=O)c3c2)cn1", "observed": "binding", "method": "competition with immobilised ligand", "concentration": "0.5 µM", "measurement": "remaining binding", "value": "86%"}
{"SMILES": "Cc1ccc(NC(=O)c2ccnc(C(F)(F)F)c2)cc1-c1cc(OCCO)nc(N2CCOCC2)c1", "observed": "binding", "method": "competition with immobilised ligand", "concentration": "1 µM", "measurement": "remaining binding", "value": "91%"}
{"SMILES": "C=CC(=O)N1CCC([C@@H]2CCNc3c(C(N)=O)c(-c4ccc(Oc5ccccc5)cc4)nn32)CC1", "observed": "cell-free assay", "concentration": "1 µM", "measurement": "inhibition", "value": "14%"}
{"SMILES": "C1=C/COCc2cc(ccc2OCCN2CCCC2)Nc2nccc(n2)-c2cccc(c2)COC/1", "observed": "binding", "concentration": "0.1 µM", "measurement": "remaining binding", "value": "94%"}
{"SMILES": "COc1ccc2oc(-c3ccc4nc(N)oc4c3)c/c(=N\\c3ccccc3NC(=O)CCN)c2c1", "observed": "binding", "concentration": "1 µM", "measurement": "remaining binding", "value": "95%"}
